SUMO HTRF inh = inhibitors of human SUMOylation (UBC9); inhibition, % at 35 µM; P63279; actives 0.36% (n = 290,000); HTRF SUMOylation assay, SAE1/SAE2 + UBC9, in vitro; in the data active means inhibition above about 50%, passing the limit was not always enough
Target sequence (P63279 whole entry, looked up): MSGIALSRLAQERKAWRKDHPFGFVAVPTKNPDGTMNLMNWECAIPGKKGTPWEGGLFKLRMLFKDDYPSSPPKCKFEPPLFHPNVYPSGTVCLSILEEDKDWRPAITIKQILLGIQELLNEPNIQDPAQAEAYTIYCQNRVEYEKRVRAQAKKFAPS
NALP1 yeast inh = blocks the NALP1 inflammasome reconstituted in yeast. S. cerevisiae NALP1/ASC/caspase-1 growth, X-gal OD620, 72 h. inhibition, % at 10 µM. actives 0.61% (n = 280,000). AID 2071; in the data active means inhibition mostly above about 24%, no sharp cut-off; inactive means mostly below about 32%
VIM-2 inhibitor = blocks Pseudomonas aeruginosa VIM-2 metallo-beta-lactamase; purified VIM-2, nitrocefin hydrolysis, epi-absorbance fluorescence; inhibition, % at 5.6 µM; AID 1527; actives 0.89% (n = 290,000);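 active means inhibition above the mean of all tested compounds plus 3 SD, cutoff set per screening run, cut at about 7.5% in these data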;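 further: red hydrolysis product quenches plate fluorescence so inhibitors raise well fluorescence; 0% = enzyme with DMSO and 100% = DMSO without enzyme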
SUMO Mot1 rescue = blocks SUMOylation pathway, rescuing yeast Mot1-301 growth; S. cerevisiae Mot1-301 growth rescue, ATP luminescence, 38.5C; percent above DMSO median, 100 means doubled; growth rescue, % at 18.8 µM; actives 1% (n = 320,000); AID 2716;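 active means every valid replicate shows activation above 250% relative to neutral control wells; inactive means the rest, any valid replicate at or below 250%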;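 further: OY570 slx delta 5 strain wells were the positive control but not used for scaling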
FID counter = displaces DNA intercalator in HCV helicase counter-screen; DNA fluorescent intercalator displacement, fluorescence; inhibition, % at 7.9 µM; actives 0.17% (n = 290,000); in the data active means inhibition above about 37%;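 further: 0% = vehicle and 100% = reference compound; higher means more ethidium bromide displaced from hairpin DNA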
IMP-1 inhibitor = blocks Pseudomonas aeruginosa IMP-1 metallo-beta-lactamase. purified IMP-1, nitrocefin hydrolysis, epi-absorbance fluorescence. inhibition, % at 5.6 µM. actives 0.45% (n = 290,000);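 active means inhibition above the mean plus 3 SD of all compounds in the same screening run, cut at about 4.5% in these data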;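 further: 0% = IMP-1 with DMSO and 100% = DMSO wells lacking enzyme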
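system = purified recombinant IMP-1 beta-lactamase | amount = 0.2 nM IMP-1, as dispensed | medium = HEPES buffer pH 7.1 with ZnSO4 and Brij 35 | times = 25 °C, 15 min preincubation, 25 min reaction | detection = plate fluorescence quenching by hydrolysis product, ex 480/em 530 nm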
Mot1 SUMO dose = SUMO pathway inhibitors in yeast Mot1-301 growth. shares compounds with SUMO Mot1 rescue. S. cerevisiae Mot1-301 galactose growth, ATP luminescence, 24 h; -100 = growth of slx-deleted rescue strain. growth activity, percent, % at 42 µM. 2,300 tested, under 10 active;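 active means Signal drops as the depositor expects, and the fitted half-maximal dose is no more than ten times the top valid tested dose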;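 further: more negative values mean stronger growth rescue toward the control strain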
* marks the source's active call; other numbers are inactive results; nt = not tested or not shown; + = active, no number; [ ] = another dose, or the depositor's remark. Only some compounds are listed: those with a hit (about 2.9% of all), similar ones and a draw of the others.

SMILES	SUMO HTRF inh	NALP1 yeast inh	VIM-2 inhibitor	SUMO Mot1 rescue	FID counter	IMP-1 inhibitor	Mot1 SUMO dose
COc1cnc(-c2ccccn2)nc1Oc1ccc(Cl)cc1	10.1	9.1	5.6	-8.0	-14.6	-3.6	nt
CC(=O)/C=C/n1c(=S)oc2ccccc21	-18.5	66.5	-1.0	420.5*	-1.6	-4.3	-1.8
CCOC(=O)N1CCC(NS(=O)(=O)c2ccc(C)c(Cl)c2)CC1	7.6	1.8	-0.7	559.3*	-33.1	-0.9	0.2
Cc1ccc(NC(=O)Cn2sc3nc(C)cc(C)c3c2=O)c(Cl)c1	15.9	-18.7	-3.4	558.6*	-15.6	-6.0	0.4
CS(=O)(=O)N(CCc1ccccc1)CC(=O)NCc1cccnc1	14.4	5.7	-2.2	854.0*	-3.2	-0.7	0.2
CC(C)CNc1cc(=O)n(C)c(=O)n1C	11.7	3.1	-5.3	392.0*	-0.3	-5.6	-0.6
CN(C(=O)CSc1nc(-c2ccccc2)c(-c2ccccc2)o1)C1CCS(=O)(=O)C1 (centres undefined)	-26.7	-1.4	-2.3	543.2*	-13.0	-2.7	0.6
Cc1cc(C)cc(OCC(=O)Nc2ccc(N3CCN(C(=O)c4ccco4)CC3)cc2)c1	13.3	27.1	-3.1	793.0*	-25.2	-1.3	-0.6
CCOc1ccc(-c2cc(N)n(S(=O)(=O)c3ccc(OC)c(OC)c3)n2)cc1	1.4	-8.5	-1.1	3.0	-10.0	-2.3	nt
CN1/C(=C\C(=O)COC(=O)c2nccnc2N)C(C)(C)c2ccccc21	nt	nt	nt	6.6	nt	nt	nt
Cc1sc(NC(=O)c2ccc(Br)s2)c(C(N)=O)c1C	8.9	8.8	1.1	408.3*	0.4	-3.9	-1.9
O=C(CSc1nc2ncccc2[nH]1)NC1CCCCC1	9.3	15.4	0.8	929.4*	-9.2	1.9	0.3
CC1CCc2c(sc(NC(=O)CSc3nc4c(c(C(F)(F)F)n3)CCc3ccccc3-4)c2C(N)=O)C1 (centres undefined)	-5.4	27.9	-1.9	24.2	3.6	-4.0	nt
CC1CC(C)(C)NC(=S)N1CC(=O)NCc1ccc(F)cc1 (centres undefined)	12.6	-11.0	-1.4	835.2*	-2.1	-0.7	0.2
CC(NC(=O)COC(=O)COc1ccc(C(=O)c2ccccc2)cc1)c1ccccc1 (centres undefined)	nt	nt	nt	17.0	nt	nt	nt
Cc1ccc(S(=O)(=O)NCc2cccnc2)cc1	8.9	10.2	-2.0	4.1	-0.6	-1.9	nt
COc1ccccc1NC(=O)N1CCN(C(=O)Nc2ccccc2OC)CC1	17.3	nt	0.1	+	-3.8	-0.1	-0.6
CC(C)NC(=S)NNc1nc2ccccc2s1	6.9	-17.1	-0.8	-24.2	-10.7	-2.4	nt
Nc1cccc2c1C(=O)N(C(=O)/C=C/c1cccc(F)c1)C2=O	34.0	39.4	-0.8	-18.3	-4.1	1.1	nt
Cc1ccc(-n2nnc(-c3nccs3)n2)cc1	3.4	10.6	-0.7	-12.7	-5.0	-2.0	nt
Cc1cc(C)n(C(=O)CCCCCCCCC(=O)n2nc(C)cc2C)n1	-1.7	-0.1	-5.9	7.0	-3.3	-2.7	nt
O=C(Nc1cccc(Cl)c1)c1ccc2c(c1)SC1=NS(=O)(=O)CCN12	-0.6	12.8	-0.6	nt	2.6	-0.8	nt
Cc1nn(CC(=O)Nc2ccc(Cl)c(S(=O)(=O)N(C)C)c2)c(C)c1[N+](=O)[O-]	11.8	19.3	-1.0	-5.6	7.6	-1.5	nt
O=C(CCl)N1CCN(CC(=O)N2CCCC2)CC1	1.2	28.3	0.2	126.4	3.8	1.0	nt
COC(=O)c1cccc(NC(=O)c2cccnc2)c1	11.7	-0.5	-1.3	+	1.5	0.0	0.3
O=C(CCN1CCC(c2ccccc2)C1)c1cccs1 (centres undefined)	20.8	0.2	-2.5	36.4	-2.8	0.6	nt
O=C(CN1c2ccccc2Sc2ccccc21)N/N=C/c1ccc(Cl)cc1Cl	0.2	nt	-2.2	453.5*	-2.0	-2.1	0.6[21 µM]
CCN(C(=O)COC(=O)c1cnc(C)cn1)c1c(N)n(Cc2ccccc2)c(=O)[nH]c1=O	nt	nt	nt	-4.8	nt	nt	nt
Cc1cccnc1NC(=O)C1COc2ccccc2O1 (centres undefined)	0.9	1.7	-2.8	3.4	-3.8	-2.1	nt
CC(NC(=O)C12CC3CC(CC(O)(C3)C1)C2)c1ccccc1 (centres undefined)	-3.3	6.5	-2.6	409.2*	-5.1	-1.5	-1.0
